# This is a sample that favours compounds with a hit; in the whole collection about 3% have one here.
# PKD1 kinase inh = PKD1 (human) kinase inhibition. Q15139. PKD1 kinase fluorescence polarization assay. inhibition, % (test concentration not listed). actives 0.056% (n = 200,000). AID 797; in the data active = inhibition above about 50%
# Rad51 HR inh = Rad51 (human) homologous recombination inhibition; Q06609; hRad51 DNA strand exchange, fluorescence dequenching; inhibition, % at 10 µM; actives 0.085% (n = 200,000); AID 1385;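 active = inhibition above 40% at the single screening dose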
# Target sequence (Q06609 whole entry, looked up): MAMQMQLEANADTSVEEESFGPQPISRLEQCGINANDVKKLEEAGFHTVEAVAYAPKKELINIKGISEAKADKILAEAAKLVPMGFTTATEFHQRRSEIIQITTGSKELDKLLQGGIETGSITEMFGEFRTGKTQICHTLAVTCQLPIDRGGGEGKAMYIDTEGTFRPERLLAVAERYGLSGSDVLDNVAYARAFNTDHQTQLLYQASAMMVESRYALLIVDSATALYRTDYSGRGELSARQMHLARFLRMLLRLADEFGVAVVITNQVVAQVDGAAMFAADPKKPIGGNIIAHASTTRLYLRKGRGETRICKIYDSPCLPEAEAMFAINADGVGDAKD
#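 Assay system: Human Rad51 nucleoprotein filaments preassembled on unlabelled ssDNA | Reagent: Donor/quencher-labelled 47-bp dsDNA substrate | Doses: One concentration, 10 µM final | Times: 37 °C 15-min filament assembly, 30-min compound preincubation, 15-min exchange | Technique: Fluorescein emission 520 nm, excitation 485 nm | Benchmarks: Plate control and blank wells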
# KCC2 mod = modulates chloride dependent transport by human KCC2; AID 1456; Q9H2X9; KCC2 cells, thallium flux FluoZin-2 fluorescence; actives 2.2% (n = 190,000); B-score of Tl+ flux slope (higher = more flux/activation; lower = inhibition) at 10 µM;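 active = thallium flux slope and its plate-corrected score both differing from the plate sample mean at a set confidence after two filtering rounds, in either direction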;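 note: slope of fluorescence scaled to starting intensity during 10 to 20 s after thallium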
# ROMK mod = modulators of human ROMK potassium channel; P48048; actives 2% (n = 130,000); AID 1918; B-score at 10 µM; Tet-inducible ROMK, thallium flux fluorescence; actives lie on both sides;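 active = signal ratio slope over the read window, or its plate-corrected B-score, at least 3 SD from the plate mean, either direction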;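 note: B-score of the F/F0 ratio slope over 7 to 12 s after thallium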
# Target sequence (P48048 whole entry, looked up): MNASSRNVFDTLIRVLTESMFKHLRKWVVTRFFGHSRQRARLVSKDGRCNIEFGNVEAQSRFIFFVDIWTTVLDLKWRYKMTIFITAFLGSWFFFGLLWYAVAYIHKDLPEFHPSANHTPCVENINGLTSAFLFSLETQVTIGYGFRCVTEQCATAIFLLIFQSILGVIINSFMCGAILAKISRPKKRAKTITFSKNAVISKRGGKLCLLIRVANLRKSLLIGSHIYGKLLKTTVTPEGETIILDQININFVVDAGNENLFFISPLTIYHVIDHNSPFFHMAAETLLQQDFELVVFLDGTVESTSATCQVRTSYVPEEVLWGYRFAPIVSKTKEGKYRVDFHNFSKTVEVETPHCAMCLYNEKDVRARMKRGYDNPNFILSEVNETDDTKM
# KCC2 secondary = KCC2 (human) modulation, secondary assay; shares compounds with KCC2 mod; HEK293-KCC2, thallium flux, FluoZin2 fluorescence; hits give high values; normalised thallium flux (F/F0 slope) at 10 µM; actives 15% (n = 3,700);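 active = thallium flux slope above the same plate's solvent-only control mean plus 3 SD; inconclusive = the two replicate wells disagree; inactive = no significant difference from solvent-only control wells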
# KCC2 bumet counter = thallium flux persisting under bumetanide in KCC2 cells, counter-screen secondary assay; normalized thallium flux at 10 µM; HEK293-KCC2 + bumetanide/ouabain, thallium flux FluoZin2; hits give high values; AID 1714; actives 49% (n = 3,700); shares compounds with KCC2 mod;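 active = thallium entry rate above the same plate's blocked-transporter control wells by more than 3 SD; inconclusive = the two repeat wells disagree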;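 note: raw slope of fluorescence over initial fluorescence between 10 and 20 s after thallium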
# KCC2 sec2 = KCC2 (human) modulation, second secondary assay | actives 23% (n = 3,700) | shares compounds with KCC2 mod | normalized thallium flux at 10 µM | HEK293-KCC2, thallium flux FluoZin2 fluorescence; actives lie on both sides; F/F0 rise rate, 10–20 s post-thallium;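 active = thallium flux slope more than 3 SD above or below the plate's solvent-only control mean, mostly below; inconclusive = the two repeat wells disagreed; inactive = no significant shift from solvent-only controls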
# HEK counter1 = counter-screen for KCC2 modulators: effect in parental HEK293 cells; actives 46% (n = 3,700); thallium flux rate (normalised fluorescence) at 10 µM; thallium flux FluoZin2, ouabain; baseline-ratio fluorescence slope, 10–20 s after thallium; shares compounds with KCC2 mod;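 active = thallium flux rate significantly above the same plate's solvent-only control wells, beyond their mean plus 3 SD; inconclusive = the two replicate wells gave conflicting results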
# KCC2 ouabain = confirmation of human KCC2 modulators with ouabain; shares compounds with KCC2 mod; HEK293-KCC2, thallium flux FluoZin2 fluorescence; bidirectional: low = inhibitor, high = activator; raw Tl+ flux slope (below DMSO = inhibition, above = activation) at 10 µM; actives 48% (n = 3,700); AID 1717;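 active = thallium flux slope beyond 3 SD from same-plate DMSO control mean in most replicates, usually higher, sometimes lower; inconclusive = repeat tests gave conflicting results; inactive = no significant difference from controls in most replicates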;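 note: slope of initial-normalized fluorescence between seconds 10 and 20 after thallium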
# HEK counter2 = parental HEK flux effect, counter-screen 2; thallium flux slope at 10 µM; HEK293 parental, thallium flux FluoZin-2 fluorescence slope; AID 1718; actives 33% (n = 3,700); shares compounds with KCC2 mod;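 active = thallium flux slope above the same plate's solvent-control mean plus 3 SD in both duplicate wells; inconclusive = duplicate wells that disagreed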;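 note: run without ouabain in cells lacking the KCC2 cotransporter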
# Hits are given with their value; 0 = inactive; ? = inconclusive; - = no result shown.
SMILES,PKD1 kinase inh,Rad51 HR inh,KCC2 mod,ROMK mod,KCC2 secondary,KCC2 bumet counter,KCC2 sec2,HEK counter1,KCC2 ouabain,HEK counter2
N#C/C(=C\c1ccc(F)c(Cl)c1)S(=O)(=O)c1ccccn1,-,0,0,-,-,-,-,-,-,-
CC1=Nc2nc(N3CCCCC3)c(C#N)c3c4c(nc(c23)N1)N(c1ccc(C(C)C)cc1)C(=O)C4,0,0,0,-,-,-,-,-,-,-
Cc1cc(C=C2C(=O)c3ccccc3C2=O)c(C)n1-c1cccc(C(=O)O)c1,0,0,-5.4,0,0,?,0.02,0.0056,0.01,0
O=C(Nc1ccon1)c1ccc(S(=O)(=O)N2CCOCC2)cc1,0,-,0,0,-,-,-,-,-,-
COC(=O)c1cnn(-c2ccccc2)c1/C=N/NC(=S)Nc1ccc(Cl)cc1,-,0,0,0,-,-,-,-,-,-
CS(=O)(=O)N1N=C(c2cccs2)CC1c1ccc(Cl)o1 (stereo not drawn),0,0,0,0,-,-,-,-,-,-
CN(Cc1ccccc1)C(=O)c1nc2ccccn2c1CN1CCC(N2CCOCC2)CC1,-,-,0,-,-,-,-,-,-,-
CSc1nc(N)n2nc(-c3ccccc3)cc2n1,-,0,0,-,-,-,-,-,-,-
Cc1ccc(S(=O)(=O)N2CCCCC2)cc1NC(=S)NC(=O)c1ccco1,-,0,21.7,-,0,0.0164,0,0.0132,?,?
O=C(Nc1nc2ccccc2s1)C1CCCN1S(=O)(=O)c1ccc(Cl)cc1 (stereo not drawn),0,0,-,-,0,0,0,0,0,0
CCCn1c(SCC(=O)N2CCCCC2)nnc1-c1ccccn1,0,0,0,0,-,-,-,-,-,-
Cc1nc2c(c(=O)n1CCC1=CCCCC1)c1nc3ccccc3nc1n2/N=C/c1ccco1,0,-,-5.8,-,0,0,0,0,0,0
COc1ccc(O)c(C(=O)C2c3ccccc3C(=O)N2c2ccc(C)cc2)c1 (stereo not drawn),-,0,0,-,-,-,-,-,-,-
O=C1CCCC(=NCc2ccco2)C1,0,0,-,-,-,-,-,-,-,-
CCOC(=S)N/C(=N\S(=O)(=O)c1ccc(C)cc1)c1ccccc1,0,0,-,-,?,0.0146,0,?,0.0278,0
CS/C(=N\S(=O)(=O)c1ccc(N)cc1)NS(=O)(=O)c1cccs1,0,0,-,0,-,-,-,-,-,-
Cc1cccc(Cn2c(O)c(N=NC(=S)Nc3ccccc3F)c3ccccc32)c1,0,-,6.82,0,0,0.0311,0,?,?,0
Cc1ccc(OCc2n[nH]c(=S)n2-c2ccccc2)cc1C,0,0,47.3,0,0,0.0693,0.0429,0.0198,0.0485,0.0244
Cc1ccc(NC(=O)C(C)N2C(=O)c3ccccc3C2=O)cc1S(=O)(=O)N1CCOCC1 (stereo not drawn),0,0,0,0,-,-,-,-,-,-
O=C1C2C(C(=O)N1CCN1CCN(Cc3ccc([N+](=O)[O-])cc3)CC1)[C@H]1C=C[C@@H]2C1 (stereo partly drawn),-,-,0,-,-,-,-,-,-,-
CC(Cc1ccsc1)NC(=O)CCc1nnc(CCc2ccccc2)o1 (stereo not drawn),0,-,-,0,-,-,-,-,-,-
CCc1c(O)nc(SCC(=O)Nc2ccc(C)cc2)n(C2CCCCC2)c1=O,0,0,-,0,0,0,0,0,0.016,0
O=C(N/N=C/c1ccc(Br)s1)c1ccco1,-,0,7.1,-,0,0.011,0,0.016,0,0.013
CCO[C@H]1OC(C(=O)N2CCOCC2)=C[C@@H](C2CC2)[C@@H]1CCCO,0,0,0,-,-,-,-,-,-,-
Cc1ccc(C)c(S(=O)(=O)NC(CC(C)C)C(=O)O)c1 (stereo not drawn),0,-,5.6,-,0,?,0,0,0,0
SMILES,PKD1 kinase inh,Rad51 HR inh,KCC2 mod,ROMK mod,KCC2 secondary,KCC2 bumet counter,KCC2 sec2,HEK counter1,KCC2 ouabain,HEK counter2
Cc1nc(N2CCN(C(=O)c3ccc(Cl)cc3)CC2)c(C#N)c2c1COC(C)(C)C2,0,0,0,0,0,0,0,?,0,0
Cc1ccc(C(=O)Nc2nc(=O)n(C(=O)c3ccccc3Cl)s2)cc1,0,0,-7.2,0,0,?,0.024,0,0.012,0
NC(=O)c1ccccc1N/C=C/C(=O)c1ccc(Cl)cc1,0,0,0,0,-,-,-,-,-,-
Cc1nn(C)c(C)c1S(=O)(=O)N(CC(=O)N1CCc2ccccc2C1)c1ccc(C(C)C)cc1,0,0,-,-,?,0,0.0253,?,0.0144,0
Cn1c(=O)c2c(nc(CN3CCN(C(c4ccccc4)c4ccccc4)CC3)n2CC(N)=O)n(C)c1=O,0,0,-2.61,0,0,0,0,0,0,?
O=C(CSc1nnc(-c2ccco2)n1Cc1ccccc1)c1ccccc1,0,0,-8.2,-,0,0,?,?,0.015,0
O=S(=O)(Nc1ccc(-c2csc(-c3ccccc3)n2)cc1)c1ccc(F)cc1,0,0,-,-,-,-,-,-,-,-
COCCN1C(=O)/C(=C/c2cc3c(cc2Br)OCO3)NC1=S,0,0,20.9,0,0,0.0471,0.0414,0.0348,0.0411,0.0333
CCOC(=O)c1[nH]c2ccc(Br)cc2c1NC(=O)CCN1CCCCC1,0,0,-,-,-,-,-,-,-,-
O=C(O)c1ccc(NC2=C(Cl)C(=O)c3ccccc3C2=O)cc1,-,0,-6.5,0,0,0.00935,0,0,0.0171,0
CCN(CC)CCn1c(=S)[nH]c2ccc(Br)cc2c1=O,0,0,17.4,0,0,0.0171,0,0.0112,0,?
Cn1nnnc1SCCNCc1ccncc1,0,0,-,-,0,0,0,?,0,0
COc1ccc(NC(=S)N/C(=N/S(=O)(=O)c2ccc(C)cc2)c2ccccc2)cc1,0,0,4.18,0,?,0.02,0,0.0129,0.0262,0
O=C(Nc1ccccc1)c1cc(S(=O)(=O)N2CCSCC2)ccc1Cl,0,0,0,0,-,-,-,-,-,-
CCOc1nc(-c2ccc(C)cc2)ccc1-c1noc(-c2cccnc2)n1,0,0,2.91,0,0,0,0,0,0,0
Cc1sc2ncn(CCn3cnc4sc(C)c(C)c4c3=O)c(=O)c2c1C,0,0,0,0,-,-,-,-,-,-
O=C(NCc1ccc2c(c1)OCO2)c1ccc(COc2cc(Cl)ccc2Cl)o1,0,0,-5.72,0,0,0,0.0232,0,0.0149,0
Fc1ccc(-c2n[nH]c(=S)c3ccccc23)cc1,0,0,14,-,0,0.021,0,0.016,?,0.013
